Experimental data from ChEMBL document CHEMBL1145189, “Synthesis and evaluation of S-acyl-2-thioethyl esters of modified nucleoside 5'-monophosphates as inhibitors of hepatitis C virus RNA replication” (J Med Chem, 2005).

What was measured:
CHO [1] = test: Effect of compound (10000 uM) on growth of CHO cells measured as population doublings from the beginning of the experiment as percent of controls after 20 hr of treatment (harvested at 42h of treatment); type: functional, Cricetulus griseus
Outline: (§1)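 Exponentially growing CHO (clone WBL) monolayers treated for 20 h without S-9. DMSO stock diluted 100-fold into medium, giving 1% v/v DMSO as vehicle control. Cultures harvested at 20, 30 or 42 h after dosing. Growth expressed as population doublings from start of experiment as a percentage of controls.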

CHO [2] = test: Percent of CHO cells with chromosomal aberrations were determined at 10000 uM compound after 20 hr of treatment (harvested at 20h of treatment); type: functional, Cricetulus griseus
Outline: (§2)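 CHO (clone WBL) monolayers treated for 20 h without S-9, with DMSO stock diluted 100-fold into medium. Harvest at 20, 30 or 42 h after dosing; colcemid added 1–2 h before harvest for metaphase arrest. Cells fixed, and 200 cells scored per point for % aberrant cells. Points not scored where toxicity prevented it. Comparison against concurrent controls.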

CHO [3] = test: Effect of compound (10000 uM) on growth of CHO cells measured as population doublings from the beginning of the experiment as percent of controls after 20 hr of treatment (harvested at 20h of treatment); type: functional, Cricetulus griseus; outline: as §1
CHO [4] = test: Effect of compound (10000 uM) on growth of CHO cells measured as population doublings from the beginning of the experiment as percent of controls after 20 hr of treatment (harvested at 30h of treatment); type: functional, Cricetulus griseus; outline: as §1
CHO [5] = test: Percent of CHO cells with chromosomal aberrations were determined at 10000 uM compound after 20 hr of treatment (harvested at 30h of treatment); type: functional, Cricetulus griseus; outline: as §2
CHO [6] = test: Percent of CHO cells with chromosomal aberrations were determined at 10000 uM compound after 20 hr of treatment (harvested at 42h of treatment); type: functional, Cricetulus griseus; outline: as §2
[7] = Effective concentration against hepatitis C virus RNA replication in a subgenomic bicistronic replicon in HBI10A cells; type: functional, cell-based; conditions: Homo sapiens
Outline: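 Stable Huh-7-derived HBI10A hepatoma line carrying a subgenomic bicistronic HCV replicon. Compound incubated with cells for 24 h. Relative replicon RNA then quantified by in situ ribonuclease protection assay.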

[8] = Inhibitory concentration against hepatitis C virus NS5B-mediated RNA synthesis in HBI10A cells; type: functional, cell-based; conditions: Homo sapiens
[9] = Cytotoxic concentration of compound in human HBI10A cells infected with hepatitis C virus in MTS assay; type: functional
Outline: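 MTS cytotoxicity run on samples parallel to the replicon assay, at the same time (24 h compound exposure). Cells plated at 2.0 × 10⁴/well and compound added next day at 2× in medium. Incubation at 37 °C, 5% CO₂. MTS reagent added for 1 h, then absorbance read at 490 nm.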

| SMILES | EC50 [7] | IC50 [8] | CC50 [9] | further results |
| --- | --- | --- | --- | --- |
| Nc1ccn([C@H]2CC[C@@H](CO)O2)c(=O)n1 [ZALCITABINE] |  |  |  | Growth (CHO [1]): 105%; Aberrant cells (CHO [2]): 9.5%; Growth (CHO [3]): 65%; Growth (CHO [4]): 101%; Aberrant cells (CHO [5]): 8%; Aberrant cells (CHO [6]): 3% |
| CO[C@@H]1[C@H](O)[C@@H](CO)O[C@H]1n1cnc2c(O)nc(N)nc21 | > 50 µM | 1.2 µM |  |  |
| CO[C@@H]1[C@H](O)[C@@H](COP(=O)(OCCSC(=O)C(C)(C)C)OCCSC(=O)C(C)(C)C)O[C@H]1n1ccc2c(O)nc(N)nc21 | > 50 µM |  | > 100 µM |  |
| Nc1nc2c(ncn2[C@@H]2O[C@H](CO)C[C@H]2O)c(=O)[nH]1 | > 50 µM | 0.6 µM |  |  |
| CC(C)(C)C(=O)SCCOP(=O)(OCCSC(=O)C(C)(C)C)OC[C@@H]1C[C@@H](O)[C@H](n2ccc3c(O)nc(N)nc32)O1 | 7.2 µM |  | > 50 µM |  |
| Nc1nc(O)c2ccn([C@@H]3O[C@H](CO)C[C@H]3O)c2n1 | > 50 µM | 0.08 µM |  |  |
